Screening results deposited in PubChem BioAssay by several laboratories.
IMP-1 inhibitor = inhibitors of Pseudomonas aeruginosa IMP-1 metallo-beta-lactamase. purified IMP-1, nitrocefin hydrolysis, epi-absorbance fluorescence. inhibition, % at 5.6 µM. 290,000 compounds, 0.45% hits. AID 1556;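 active = inhibition above the mean plus 3 SD of all compounds in the same screening run, cut at about 4.5% in these data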
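assay system = purified recombinant IMP-1 metallo-beta-lactamase enzyme | schedule = 15 min preincubation plus 25 min reaction at 25 °C | signal = Epi-absorbance fluorescence, 480 nm excitation, 530 nm emission | read-out basis = percent inhibition from optical density relative to buffer-blank wells | controls = IMP-1 with DMSO as 0%, enzyme-free DMSO as 100%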
VIM-2 inh = blocks Pseudomonas aeruginosa VIM-2 metallo-beta-lactamase. inhibition, % at 5.6 µM. 290,000 compounds, 0.89% hits. AID 1527. purified VIM-2, nitrocefin hydrolysis, epi-absorbance fluorescence;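 active = inhibition above the mean of all tested compounds plus 3 SD, cutoff set per screening run, cut at about 7.5% in these data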;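 note: red hydrolysis product quenches plate fluorescence so inhibitors raise well fluorescence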
ERp5 block = ERp5 (human) disulfide isomerase inhibition; Q15084; ERp5 insulin aggregation, absorbance 650 nm, 90 min; inhibition, % at 9.99 µM; 350,000 compounds, 0.05% hits;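 active = mean replicate inhibition above about 25%, with every replicate also reaching it, limit read from the data, passing the limit was not always enough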
Target sequence (Q15084 whole entry, looked up): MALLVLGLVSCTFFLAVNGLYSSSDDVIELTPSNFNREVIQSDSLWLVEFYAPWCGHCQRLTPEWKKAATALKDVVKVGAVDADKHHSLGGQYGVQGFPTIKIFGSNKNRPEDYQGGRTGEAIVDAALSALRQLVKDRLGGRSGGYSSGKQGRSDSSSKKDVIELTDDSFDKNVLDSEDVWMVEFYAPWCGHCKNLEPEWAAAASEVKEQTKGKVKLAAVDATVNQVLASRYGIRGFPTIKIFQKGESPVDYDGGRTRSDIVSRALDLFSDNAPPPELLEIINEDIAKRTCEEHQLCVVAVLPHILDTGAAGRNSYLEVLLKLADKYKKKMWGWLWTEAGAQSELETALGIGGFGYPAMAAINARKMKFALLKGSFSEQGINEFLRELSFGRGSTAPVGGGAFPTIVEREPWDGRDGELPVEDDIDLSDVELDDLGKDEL
PvdQ inh = P. aeruginosa PvdQ acylase inhibition; 340,000 compounds, 0.063% hits; purified PvdQ acylase, fluorescence plate reader; inhibition, % at 10 µM; in the data active = inhibition above about 30%, passing the limit was not always enough
PglD DTNB = blocks C. jejuni PglD acetyltransferase activity | 360,000 compounds, 0.098% hits | inhibition, % at 12.5 µM | purified PglD enzyme, DTNB colorimetric CoA detection | AID 602405; in the data active = inhibition above about 16%, passing the limit was not always enough
PDI turbidity = inhibitors of human protein disulfide isomerase | P07237 | PDI insulin aggregation turbidity, A650, 90 min | inhibition, % at 10 µM | 350,000 compounds, 0.052% hits;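 active = mean inhibition across replicates of 30% or more, whatever share of single replicates reach that level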
VIM-2 confirm = VIM-2 inhibition, confirmation assay; shares compounds with IMP-1 inhibitor; purified VIM-2 enzyme, nitrocefin absorbance; inhibition, % at 5.6 µM; 200 compounds, 73% hits; AID 1860; in the data active = inhibition above about 8%
TEM-1 inh 2 = blocks E. coli TEM-1 beta-lactamase, VIM-2 IMP-1 counter-screen | shares compounds with IMP-1 inhibitor | nitrocefin absorbance inhibition | inhibition, % at 5.6 µM | 200 compounds, 50% hits; in the data active = inhibition above about 0.66%
Target sequence (P62593 whole entry, looked up): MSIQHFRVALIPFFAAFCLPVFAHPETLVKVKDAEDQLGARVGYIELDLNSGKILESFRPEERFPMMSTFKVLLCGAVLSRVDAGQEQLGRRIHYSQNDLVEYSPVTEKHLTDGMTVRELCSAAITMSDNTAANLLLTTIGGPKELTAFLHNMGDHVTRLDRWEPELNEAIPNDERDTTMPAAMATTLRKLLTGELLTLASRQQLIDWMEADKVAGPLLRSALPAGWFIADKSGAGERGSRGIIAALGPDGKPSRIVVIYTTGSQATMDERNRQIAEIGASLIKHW
IMP-1 inh conf = confirmation of P. aeruginosa IMP-1 metallo-beta-lactamase inhibitors; shares compounds with IMP-1 inhibitor; purified IMP-1 enzyme, absorbance substrate hydrolysis; inhibition, % at 5.6 µM; 200 compounds, 60% hits; in the data active = inhibition above about 4.9%
PglD inh SP = confirmation of Campylobacter jejuni PglD acetyltransferase inhibitors. Purified C. jejuni PglD, DTNB absorbance 412 nm. inhibition, % at 20 µM. AID 743156. shares compounds with PglD DTNB. 320 tested, under 10 active;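 active = mean inhibition across replicates of at least 20% with every single replicate also at 20% or more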;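 note: initial rate of CoA release by acetyl transfer from AcCoA to the UDP-4-amino sugar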
Numbers stand for hits; n = inactive; x = no result shown. An excerpt weighted towards active compounds, which were near 1% of everything screened.

SMILES	IMP-1 inhibitor	VIM-2 inh	ERp5 block	PvdQ inh	PglD DTNB	PDI turbidity	PglD inh SP	others
O=S(=O)(c1cccs1)N1CCN(Cc2nc3ccccc3s2)CC1	n	n	x	n	24.1	n	n
C[C@@H]1CN([C@@H](C)CO)C(=O)c2cc(-c3ccccc3)cnc2O[C@H]1CN(C)C(=O)NC1CCCC1	x	x	n	x	n	x	x
Cc1ccc(CN(c2ccc(C(=O)NCc3ccc4c(c3)OCO4)cc2)S(C)(=O)=O)cc1	n	n	x	n	26.6	n	n
CS(=O)(=O)Nc1cccc(NC(=O)c2cccc3c(-c4cccnc4)coc23)c1	x	x	x	x	35.0	n	n
C[C@@H]1CN([C@@H](C)CO)C(=O)c2cc(C#CC3CCCC3)cnc2O[C@H]1CN(C)Cc1ccncc1	x	x	n	x	n	x	x
CC1(C(=O)O)Sc2[nH]c(=O)sc2C2c3ccccc3OC(=O)C21 (stereo unspecified)	n	n	n	n	n	n	x
C[C@H]1CN([C@@H](C)CO)C(=O)c2cc(-c3ccc(C#N)cc3)cnc2O[C@H]1CN(C)C(=O)CN(C)C	x	x	n	x	n	x	x
O=C1CSC(=S)N1N=Cc1c(O)ccc2ccccc12	x	x	n	n	x	n	x
CC(C)c1ccc(NC(=O)CSc2nnc(CN3CCOCC3)n2C)cc1	n	n	n	n	99.0	n	n
Cc1nn(-c2ccccc2)c(Cl)c1/C=C(\CC(=O)O)c1nc2ccccc2s1	8.4	24	x	n	n	n	x	VIM-2 confirm=37;TEM-1 inh 2=n;IMP-1 inh conf=5.5
CN(C(=O)c1ccc(NC(=O)Cc2cccc(NC(=O)C3CCN(C(=O)C4CC4)CC3)c2)cc1)C1CC1	x	x	n	n	25.4	n	n
Cc1c(C(=O)NC(C)C)sc2ncn(CC(=O)N3CCC(C)CC3)c(=O)c12	n	n	n	n	24.5	n	n
COC(=O)C1CSC(C(=O)OC)N1C(=O)CN1CCN(c2ccc(OC)cc2)CC1 (stereo unspecified)	n	n	n	n	59.1	n	n
O=C(OCC(=O)N1CCCC1)c1cnc(Cl)c(Cl)c1	x	x	n	n	25.2	n	n
O=C(c1cc2ccccc2o1)N1CCN=C1SCc1cccc(F)c1	n	n	n	n	n	n	x
O=C(Nc1ccccc1)C(CCCCN1C(=O)c2ccccc2C1=O)N1C(=O)c2ccccc2C1=O (stereo unspecified)	x	x	n	n	x	n	x
Cc1ccc(-c2cnc3c(c2)C(=O)N([C@@H](C)CO)C[C@H](C)[C@@H](CN(C)C(=O)c2cccc(F)c2)O3)cc1	x	x	n	x	n	x	x
O=C(N[C@H]1CC[C@H](CCNS(=O)(=O)c2ccccc2Cl)O[C@@H]1CO)c1ccccc1	x	x	n	x	n	x	x
CC(=O)c1ccc(S(=O)(=O)N2Cc3ccccc3CC2C(=O)O)cc1 (stereo unspecified)	n	n	n	n	24.6	n	n
Cc1ccc(NC(=O)CSc2nnc(CN3CCOCC3)n2C)cc1C	n	n	x	n	x	n	x
Cc1cccn2c(=O)c3cc(C(=O)N4CCN(C(=O)c5ccco5)CC4)n(C)c3nc12	n	n	x	n	n	n	x
COc1cccc(NC(=O)N2CC(=O)N3[C@H](CO)[C@H](c4ccc(C#CC5CCCC5)cc4)[C@@H]3C2)c1	x	x	n	x	x	x	x
Cc1cc(NC(=O)C2CCN(S(=O)(=O)c3cnc[nH]3)CC2)ccc1Br	n	n	x	n	27.7	n	n
CCN1C(=O)CC(N2CCN(c3ccc(Cl)cc3)CC2)C1=O (stereo unspecified)	n	n	x	n	35.0	n	n
Clc1ccc(-c2noc(CN3CCCC3)n2)cc1	n	n	x	n	30.9	n	n
SMILES	IMP-1 inhibitor	VIM-2 inh	ERp5 block	PvdQ inh	PglD DTNB	PDI turbidity	PglD inh SP	others
COc1ccc2c3c(n(C)c2c1)[C@H](CO)N(C(=O)CN1CCOCC1)CC31CN(C(C)=O)C1	x	x	n	x	x	x	x
Cc1cccc(C(=O)NCCNC(=O)c2ccco2)c1	n	n	n	n	20.2	n	n
CCCCOc1ccc(CC(=O)NCC(=O)O)cc1	n	n	x	n	23.3	n	n
C[C@H]1CN([C@@H](C)CO)C(=O)Cc2cc(NS(=O)(=O)c3ccccc3)ccc2O[C@@H]1CN(C)Cc1ccc2c(c1)OCO2	x	x	n	x	n	x	x
O=C(O)C1Sc2[nH]c(=O)sc2C2c3ccc(O)cc3OC(=O)C12 (stereo unspecified)	8.6	7.9	n	n	n	n	x	VIM-2 confirm=n;TEM-1 inh 2=n;IMP-1 inh conf=n
COc1ccc(S(=O)(=O)Nc2ccc3c(c2)CC(=O)N([C@@H](C)CO)C[C@@H](C)[C@H](CN(C)Cc2ccncc2)O3)cc1	x	x	n	x	n	x	x
Cc1ccc(S(=O)(=O)Nc2ccc3c(c2)C(=O)N([C@@H](C)CO)C[C@H](C)[C@@H](CN(C)C(=O)Nc2ccccc2)OCCCC[C@H](C)O3)cc1	x	x	n	x	n	x	x
Cc1cc2cc(CNC(=O)c3ccc(S(=O)(=O)N4CCCCC4)cc3)ccc2[nH]1	n	n	n	n	n	x	x
O=S(=O)(N[C@H]1CC[C@H](CCn2cc(-c3ccc(F)cc3)nn2)O[C@H]1CO)c1ccccc1F	x	x	n	x	n	x	x
CN(C)CC(=O)N[C@H]1CC[C@H](CC(=O)O)O[C@@H]1CO	x	x	n	x	x	x	x
CCC(C)(C)NC(=O)Cc1ccc(C)cc1	n	n	x	n	47.6	n	n
CC(C)NC(=O)N(C)C[C@H]1OCCCC[C@H](C)Oc2ccc(NC(=O)C3CCCCC3)cc2C(=O)N([C@H](C)CO)C[C@H]1C	x	x	n	x	n	x	x
CCN(CC)C(=O)c1cc2c(=O)n3cccc(C)c3nc2n1C	n	n	x	n	n	n	x
CN1C(=O)C(CC(=O)NC2CCCCC2)SC1=Nc1ccccc1 (stereo unspecified)	n	n	n	n	53.8	n	n
O=C(NNS(=O)(=O)c1ccc(Cl)cc1)c1sccc1-n1cccc1	n	n	x	n	24.9	n	n
Cc1cc(C)cc(N(C(C)C(=O)N2CCCC2)S(C)(=O)=O)c1 (stereo unspecified)	n	n	n	n	74.6	n	n
Cc1cc(=O)[nH]c(SCC(=O)Nc2ccc(Br)cc2)c1C#N	n	n	x	n	21.1	n	n
COc1ccc(CNCc2cccc(Cl)c2)cc1	n	n	n	43.0	30.5	n	n
CCC(CO)NC(=O)c1ccc(-c2nn(C)c(=O)c3ccccc23)cc1 (stereo unspecified)	n	n	x	n	x	n	x
CO[C@H]1CN(C)C(=O)c2cc(NC(C)=O)ccc2OC[C@@H](C)N(Cc2ccc(F)cc2)C[C@@H]1C	x	x	n	x	n	x	x
CCCCNc1ccc2c3c(cccc13)C(=O)N(CCCC)C2=O	12.2	14.6	n	n	x	n	x	VIM-2 confirm=22.3;TEM-1 inh 2=62.7;IMP-1 inh conf=18.3
CC(=O)NCc1cc(-c2nn(C)c(=O)c3ccccc23)ccc1C	n	n	x	n	x	n	x
